Results from ChEMBL document CHEMBL5500411, “Discovery of Dual MER/AXL Kinase Inhibitors as Bifunctional Small Molecules for Inhibiting Tumor Growth and Enhancing Tumor Immune Microenvironment” (J Med Chem, 2024).

How the values were obtained:
[1] = molecular target: T1, Tyrosine-protein kinase Mer (Homo sapiens) (UniProt Q12866); assay: Inhibition of MER (unknown origin) at 1 uM preincubated for 15 mins followed by substrate and ATP addition and measured after 3 hrs by ADP-Glo kinase assay relative to control; details: time 195.0 min
T1 sequence (whole entry): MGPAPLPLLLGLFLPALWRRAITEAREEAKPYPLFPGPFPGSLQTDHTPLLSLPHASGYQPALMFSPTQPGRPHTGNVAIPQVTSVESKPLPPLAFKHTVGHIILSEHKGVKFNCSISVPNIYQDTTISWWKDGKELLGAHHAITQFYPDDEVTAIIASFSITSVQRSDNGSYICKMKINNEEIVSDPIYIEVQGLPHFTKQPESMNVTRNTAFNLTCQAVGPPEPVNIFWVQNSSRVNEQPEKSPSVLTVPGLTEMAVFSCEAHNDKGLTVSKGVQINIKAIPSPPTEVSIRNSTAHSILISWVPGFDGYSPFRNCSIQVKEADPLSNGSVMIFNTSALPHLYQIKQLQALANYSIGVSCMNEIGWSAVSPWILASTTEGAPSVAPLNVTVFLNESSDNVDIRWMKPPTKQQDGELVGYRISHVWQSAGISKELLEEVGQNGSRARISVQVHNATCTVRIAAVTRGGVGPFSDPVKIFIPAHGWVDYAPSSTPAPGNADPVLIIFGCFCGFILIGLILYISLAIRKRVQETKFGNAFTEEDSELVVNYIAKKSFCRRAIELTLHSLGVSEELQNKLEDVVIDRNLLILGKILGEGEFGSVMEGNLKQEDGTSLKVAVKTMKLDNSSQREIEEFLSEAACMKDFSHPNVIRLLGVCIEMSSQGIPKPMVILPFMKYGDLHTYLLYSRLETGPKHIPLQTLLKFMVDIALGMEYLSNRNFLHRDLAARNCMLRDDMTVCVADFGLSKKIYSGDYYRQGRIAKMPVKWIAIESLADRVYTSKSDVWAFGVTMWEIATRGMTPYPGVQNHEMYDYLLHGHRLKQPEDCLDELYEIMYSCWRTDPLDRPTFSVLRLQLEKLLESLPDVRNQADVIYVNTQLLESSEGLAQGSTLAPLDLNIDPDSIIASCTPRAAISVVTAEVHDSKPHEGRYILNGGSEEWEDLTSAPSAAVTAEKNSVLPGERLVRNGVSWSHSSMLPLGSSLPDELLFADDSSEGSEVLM

[2] = molecular target: Tyrosine-protein kinase receptor UFO (Homo sapiens) (UniProt P30530); assay: Inhibition of AXL (unknown origin) at 1 uM preincubated for 15 mins followed by substrate and ATP addition and measured after 3 hrs by ADP-Glo kinase assay relative to control; details: time 195.0 min
Chain of Tyrosine-protein kinase receptor UFO (Homo sapiens) (P30530 whole entry): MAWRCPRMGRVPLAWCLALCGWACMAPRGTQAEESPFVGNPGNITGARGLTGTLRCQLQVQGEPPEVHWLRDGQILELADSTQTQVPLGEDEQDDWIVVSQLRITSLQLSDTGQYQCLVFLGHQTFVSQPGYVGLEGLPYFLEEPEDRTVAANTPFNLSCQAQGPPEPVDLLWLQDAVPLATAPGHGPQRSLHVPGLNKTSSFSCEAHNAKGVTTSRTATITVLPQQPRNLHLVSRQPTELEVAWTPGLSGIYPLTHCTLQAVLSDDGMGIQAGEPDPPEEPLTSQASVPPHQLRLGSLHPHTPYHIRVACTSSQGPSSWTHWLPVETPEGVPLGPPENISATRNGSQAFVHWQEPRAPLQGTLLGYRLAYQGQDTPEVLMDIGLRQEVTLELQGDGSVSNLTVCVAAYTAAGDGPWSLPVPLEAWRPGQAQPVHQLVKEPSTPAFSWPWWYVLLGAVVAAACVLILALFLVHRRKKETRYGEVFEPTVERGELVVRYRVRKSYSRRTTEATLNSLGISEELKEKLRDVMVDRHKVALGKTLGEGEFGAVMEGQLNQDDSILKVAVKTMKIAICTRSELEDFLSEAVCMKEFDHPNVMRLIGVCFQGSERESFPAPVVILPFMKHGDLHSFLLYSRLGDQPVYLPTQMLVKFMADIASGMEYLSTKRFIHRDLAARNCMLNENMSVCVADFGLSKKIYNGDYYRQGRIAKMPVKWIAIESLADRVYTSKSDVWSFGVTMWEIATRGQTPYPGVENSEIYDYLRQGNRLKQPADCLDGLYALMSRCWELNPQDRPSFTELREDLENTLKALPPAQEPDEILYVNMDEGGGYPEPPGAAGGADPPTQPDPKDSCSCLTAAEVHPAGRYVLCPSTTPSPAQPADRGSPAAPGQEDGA

[3] = molecular target: Epidermal growth factor receptor (Homo sapiens) (UniProt P00533); assay: Inhibition of wildtype EGFR (unknown origin) at 1 uM by kinase Glo assay relative to control
Chain of Epidermal growth factor receptor (Homo sapiens) (P00533 whole entry): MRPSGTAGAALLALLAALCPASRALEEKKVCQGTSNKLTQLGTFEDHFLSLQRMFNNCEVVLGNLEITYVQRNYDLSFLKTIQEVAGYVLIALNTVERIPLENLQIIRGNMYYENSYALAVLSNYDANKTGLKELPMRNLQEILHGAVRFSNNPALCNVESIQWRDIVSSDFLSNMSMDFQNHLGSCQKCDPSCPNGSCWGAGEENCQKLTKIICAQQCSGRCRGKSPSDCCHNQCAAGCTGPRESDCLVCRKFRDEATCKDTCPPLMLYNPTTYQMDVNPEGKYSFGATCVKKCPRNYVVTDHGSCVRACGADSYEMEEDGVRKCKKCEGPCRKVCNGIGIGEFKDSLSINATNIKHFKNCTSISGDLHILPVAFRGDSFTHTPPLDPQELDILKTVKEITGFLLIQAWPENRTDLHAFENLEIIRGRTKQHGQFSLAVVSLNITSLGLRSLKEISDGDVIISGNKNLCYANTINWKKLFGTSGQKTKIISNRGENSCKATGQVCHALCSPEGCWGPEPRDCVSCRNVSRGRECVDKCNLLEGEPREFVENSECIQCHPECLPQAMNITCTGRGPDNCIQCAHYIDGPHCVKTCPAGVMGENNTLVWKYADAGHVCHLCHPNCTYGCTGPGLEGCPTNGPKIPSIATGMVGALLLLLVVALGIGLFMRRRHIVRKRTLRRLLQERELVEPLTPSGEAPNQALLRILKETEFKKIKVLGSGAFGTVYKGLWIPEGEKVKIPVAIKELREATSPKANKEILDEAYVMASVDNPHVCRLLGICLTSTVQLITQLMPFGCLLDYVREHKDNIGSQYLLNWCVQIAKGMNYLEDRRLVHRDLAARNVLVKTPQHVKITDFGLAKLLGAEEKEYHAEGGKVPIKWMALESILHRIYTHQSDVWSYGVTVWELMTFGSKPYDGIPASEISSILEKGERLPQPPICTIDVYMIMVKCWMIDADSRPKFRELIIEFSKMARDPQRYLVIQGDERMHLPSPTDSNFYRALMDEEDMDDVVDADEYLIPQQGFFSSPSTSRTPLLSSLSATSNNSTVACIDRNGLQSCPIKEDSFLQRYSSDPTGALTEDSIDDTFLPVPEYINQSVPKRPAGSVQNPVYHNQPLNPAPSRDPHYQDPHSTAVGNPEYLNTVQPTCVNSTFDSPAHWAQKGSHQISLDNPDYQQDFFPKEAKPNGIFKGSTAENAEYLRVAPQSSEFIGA
Procedure, shortened: (§1)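 In-house Kinase-Glo luminescence assay on wild-type and T790M/L858R EGFR. Values are the mean of at least two independent experiments.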

[4] = tested on: Epidermal growth factor receptor (Homo sapiens), P00533 [L858R,T790M]; assay: Inhibition of EGFR T790M/L858R double mutant (unknown origin) at 1 uM by kinase Glo assay relative to control; procedure, shortened: as §1
Chain of Epidermal growth factor receptor (Homo sapiens), P00533 [L858R,T790M] (P00533 whole entry T790M/L858R, looked up): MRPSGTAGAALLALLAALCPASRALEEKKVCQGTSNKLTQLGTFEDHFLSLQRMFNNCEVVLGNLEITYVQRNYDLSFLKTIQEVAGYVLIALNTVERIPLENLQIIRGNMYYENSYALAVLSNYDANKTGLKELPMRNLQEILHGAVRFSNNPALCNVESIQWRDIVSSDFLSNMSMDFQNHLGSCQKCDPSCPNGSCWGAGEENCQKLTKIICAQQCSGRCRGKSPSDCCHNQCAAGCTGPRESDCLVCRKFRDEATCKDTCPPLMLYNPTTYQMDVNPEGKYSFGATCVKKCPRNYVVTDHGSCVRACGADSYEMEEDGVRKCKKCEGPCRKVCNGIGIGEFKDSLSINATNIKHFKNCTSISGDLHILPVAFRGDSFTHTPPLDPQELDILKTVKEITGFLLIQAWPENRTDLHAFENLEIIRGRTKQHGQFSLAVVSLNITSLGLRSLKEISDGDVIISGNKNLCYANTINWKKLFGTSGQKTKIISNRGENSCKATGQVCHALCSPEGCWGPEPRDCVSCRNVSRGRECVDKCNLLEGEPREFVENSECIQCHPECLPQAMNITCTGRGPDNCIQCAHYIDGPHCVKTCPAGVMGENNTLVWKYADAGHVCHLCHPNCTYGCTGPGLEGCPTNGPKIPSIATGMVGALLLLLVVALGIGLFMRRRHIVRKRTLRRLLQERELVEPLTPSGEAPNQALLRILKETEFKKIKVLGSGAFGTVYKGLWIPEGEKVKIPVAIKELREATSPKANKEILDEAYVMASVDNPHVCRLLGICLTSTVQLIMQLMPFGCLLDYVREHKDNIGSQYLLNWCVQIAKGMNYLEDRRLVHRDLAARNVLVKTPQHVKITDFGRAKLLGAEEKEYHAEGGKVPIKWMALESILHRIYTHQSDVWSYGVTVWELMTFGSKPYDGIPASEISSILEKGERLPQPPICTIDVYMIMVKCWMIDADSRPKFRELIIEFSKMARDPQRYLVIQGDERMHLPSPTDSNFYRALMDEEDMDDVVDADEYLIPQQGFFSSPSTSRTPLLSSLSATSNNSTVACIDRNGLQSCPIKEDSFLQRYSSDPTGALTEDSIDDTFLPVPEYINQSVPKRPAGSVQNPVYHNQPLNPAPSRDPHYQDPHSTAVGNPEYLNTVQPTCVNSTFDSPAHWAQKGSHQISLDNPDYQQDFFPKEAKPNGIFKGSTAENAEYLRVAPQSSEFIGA

[5] = Toxicity in immunocompetent female C57BL/6 mouse implanted with mouse MC-38 cells assessed as body weight loss at 50 mg/kg, po administered once a day with five days on and two days off for 3 weeks; assay type: organism-based; details: in vivo, 504 h
Procedure, shortened: (§2)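 Syngeneic models in female C57BL/6 mice aged 6–7 weeks: MC38 (10⁵ cells) or Hepa1–6 (10⁶ cells) injected subcutaneously into the left flank. Oral dosing on a five-on/two-off schedule: MC38 at 50 mg/kg QD or BID for 3 weeks, Hepa1–6 at 30 mg/kg QD. Body weight was recorded weekly. n = 8–9 per group.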

[6] = Toxicity in immunocompetent female C57BL/6 mouse implanted with mouse MC-38 cells assessed as body weight loss at 50 mg/kg, po administered twice a day with five days on and two days off for 3 weeks; assay type: organism-based; details: in vivo, 504 h; procedure, shortened: as §2
[7] = Dose normalized AUC (0 to infinity) in male ICR mouse at 3 mg/kg, po measured after 24 hrs by LC-MS/MS analysis; assay type: ADME, organism-based; details: in vivo
Procedure, shortened: (§3)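 Male ICR mice (25–35 g) given one iv or oral dose of 2, 3 or 10 mg/kg. Vehicles were PEG400/DMA (80/20) for both routes, or DMSO/CrEL/D5W (5/5/90) iv and 1% CMC + 0.5% Tween80 oral. Plasma was taken by cardiac puncture at 0–24 h, three mice per time point. Parent drug was measured by LC-MS/MS and analysed noncompartmentally. DNAUC = AUC(0–inf)/dose.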

[8] = Dose normalized AUC (0 to infinity) in male ICR mouse at 3 mg/kg, iv measured after 24 hrs by LC-MS/MS analysis; assay type: ADME, organism-based; details: in vivo; procedure, shortened: as §3
[9] = Toxicity in immunocompetent female C57BL/6 mouse implanted with mouse MC-38 cells assessed as body weight loss at 25 to 50 mg/kg, po administered twice a day with five days on and two days off for 3 weeks; assay type: organism-based; details: in vivo, 504 h, dose 25-50 mg/kg
Procedure, shortened: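 Female C57BL/6 mice aged 6–7 weeks bearing subcutaneous MC38 (10⁵ cells) tumors, treated from 50–60 mm³. Dosing was 25 or 50 mg/kg oral BID on a five-on/two-off schedule for 3 weeks. Body weight was recorded weekly. n = 8 per group.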

[10] = Toxicity in ICR mouse assessed as decrease in creatinine level at 100 mg/kg administered for 14 days; assay type: organism-based; details: in vivo, 336 h, time 14 day
[11] = Toxicity in immunocompetent female C57BL/6 mouse implanted with mouse MC-38 cells assessed as body weight loss at 50 mg/kg, po administered once a day with five days on and two days off; assay type: organism-based; details: in vivo; procedure, shortened: as §2
[12] = Toxicity in immunocompetent female C57BL/6 mouse implanted with mouse Hepa1-6 cells assessed as body weight loss at 30 mg/kg, po administered once a day with five days on and two days off; assay type: organism-based; details: in vivo; procedure, shortened: as §2
[13] = Toxicity in immunodeficient NOD/SCID mouse xenografted with MER/AXL overexpressing human MDA-MB-231 cells assessed as body weight loss at 50 mg/kg, po administered once a day with five days on and two days off; assay type: organism-based; details: in vivo
[14] = Toxicity in BALB/c mouse implanted with mouse 4T1 cells assessed as body weight loss at 50 mg/kg, po administered once a day with five days on and two days off; assay type: organism-based; details: in vivo
Procedure, shortened: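 Female Balb/c mice aged 6–7 weeks implanted with 4T1 cells (1 million in matrigel/medium) in the fourth left mammary fat pad. Treatment started near 50–60 mm³: 50 mg/kg oral QD on a five-on/two-off schedule. Body weight was measured weekly. n = 8–9 per group.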

[15] = Volume of distribution at steady state in male ICR mouse at 2 mg/kg, iv measured after 24 hrs by LC-MS/MS analysis; assay type: ADME, organism-based; details: in vivo; procedure, shortened: as §3
[16] = Toxicity in ICR mouse assessed as decrease in creatinine level at 30 to 100 mg/kg administered for 14 days; assay type: organism-based; details: in vivo, 336 h, dose 30-100 mg/kg, time 14 day
[17] = Toxicity in ICR mouse at 10 to 100 mg/kg administered for 14 days; assay type: organism-based; details: in vivo, 336 h, dose 10-100 mg/kg, time 14 day
[18] = molecular target: T2, Tyrosine-protein kinase Mer (Homo sapiens, UniProt Q12866); assay: Inhibition of MER (unknown origin) by KINOMEScan assay
T2 sequence (Q12866 whole entry): T1 sequence (whole entry)

[19] = Dose normalized AUC (0 to infinity) in male ICR mouse at 2 mg/kg, iv measured after 24 hrs by LC-MS/MS analysis; assay type: ADME, organism-based; details: in vivo; procedure, shortened: as §3
[20] = Dose normalized AUC (0 to infinity) in male ICR mouse at 10 mg/kg, po measured after 24 hrs by LC-MS/MS analysis; assay type: ADME, organism-based; details: in vivo; procedure, shortened: as §3
MDA-MB-231 [21] = assay: Antitumor activity against MER/AXL overexpressing human MDA-MB-231 cells xenografted in immunodeficient NOD/SCID mouse model assessed as tumor growth inhibition at 25 mg/kg, po administered twice a day with five days on and two days off for 4 weeks in presence of (1r,4r)-4-(2-(butylamino)-5-(4-((4-methylpiperazin-1-yl)methyl)phenyl)-7H-pyrrolo[2,3-d]pyrimidin-7-yl)cyclohexan-1-ol relative to …; assay type: functional; details: MDA-MB-231, 672 h, read-out: TGI
MDA-MB-231 [22] = assay: Antitumor activity against MER/AXL overexpressing human MDA-MB-231 cells xenografted in immunodeficient NOD/SCID mouse model assessed as tumor growth inhibition at 25 mg/kg, po administered twice a day with five days on and two days off for 4 weeks relative to control; assay type: functional; details: MDA-MB-231, 672 h, read-out: TGI
Procedure, shortened: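 Female NOD/SCID mice (6–7 weeks old) were given 5 million Mycoplasma-free MDA-MB-231 cells in 1:1 matrigel/medium, implanted subcutaneously. After randomization at about 150 mm³ average tumor volume, mice got oral drug or vehicle, BID, FOTO, for 4 weeks, n = 8 per group. Caliper volumes (L×W×W/2) were measured weekly. %TGI = [1 − ΔT/ΔC]×100, with Δ taken from day 0.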

MDA-MB-231 [23] = assay: Antitumor activity against MER/AXL overexpressing human MDA-MB-231 cells xenografted in immunodeficient NOD/SCID mouse model assessed as tumor growth inhibition at 25 mg/kg, po administered twice a day with five days on and two days off for 4 weeks in presence of bemcentinib relative to control; assay type: functional; details: MDA-MB-231, 672 h, read-out: TGI
Procedure, shortened: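 MDA-MB-231 cells (5 million, 1:1 matrigel/medium) implanted in 6–7-week-old female NOD/SCID mice. Dosing began at about 150 mm³ mean tumor volume: 25 mg/kg oral BID on a five-on/two-off schedule for 4 weeks, given alone or in combination.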

Structure (SMILES): Nc1cccc(-c2c(-c3ccccc3)oc3ncnc(Oc4ccc(NC(=S)NC(=O)Cc5ccccc5)cc4)c23)c1
- inhibition [1]: 9%
- inhibition [2]: 95%
- inhibition [3]: 1%
- inhibition [4]: -6%

Structure (SMILES): O=C(Nc1ccc(F)cc1)C1(C(=O)Nc2ccc(Oc3ncnc4oc(-c5ccccc5)c(-c5ccccc5)c34)cc2)CC1
- inhibition [1]: 41%
- inhibition [2]: 98%
- inhibition [3]: 3%
- inhibition [4]: 2%

Structure (SMILES): Cn1cc(-c2oc3ncnc(Oc4ccc(NC(=O)c5cccn(-c6ccc(F)cc6)c5=O)cc4)c3c2-c2cccc(N)c2)cn1
- Activity [5]: Non-Toxic
- Activity [6]: Non-Toxic
- AUC/dose [7]: 764 ng·h/mL
- AUC/dose [8]: 3985.3 ng·h/mL
- Activity [9]: Non-Toxic

Structure (SMILES): COc1cc2nccc(Oc3ccc(NC(=O)c4cc5c(n(-c6ccccc6)c4=O)CCCC5=O)nc3)c2cc1OC [TAMNORZATINIB]
- Activity [10]: Toxic
- Activity [11]: Non-Toxic
- Activity [12]: Non-Toxic
- Activity [13]: Non-Toxic
- Activity [14]: Non-Toxic

Structure (SMILES): CN(C)Cc1cccc(-c2c(-c3cnn(C)c3)oc3ncnc(Oc4ccc(NC(=O)c5cccn(-c6ccc(F)cc6)c5=O)cc4)c23)c1
- Vdss [15]: 52 L/kg
- Activity [16]: Toxic
- Activity [11]: Non-Toxic
- Activity [12]: Non-Toxic
- Activity [5]: Non-Toxic
- Activity [6]: Non-Toxic
- Activity [17]: Non-Toxic
- Activity [13]: Non-Toxic
- Activity [14]: Non-Toxic

Structure (SMILES): O=C(Nc1ccc(F)cc1)C1(C(=O)Nc2ccc(Oc3ncnc4oc(-c5ccccc5)cc34)cc2)CC1
- inhibition [1]: 4%
- inhibition [2]: 53%
- inhibition [3]: 4%
- inhibition [4]: 1%

Structure (SMILES): Nc1cccc(-c2c(-c3ccccc3)oc3ncnc(Nc4ccc(NC(=O)C5(C(=O)Nc6ccc(F)cc6)CC5)cc4)c23)c1
- inhibition [1]: 19%
- inhibition [2]: 92%
- inhibition [3]: 1%
- inhibition [4]: -4%

Structure (SMILES): Nc1cccc(-c2c(-c3ccccc3)oc3ncnc(Oc4ccc(NC(=O)C5(C(=O)Nc6ccc(F)cc6)CC5)cc4)c23)c1
- inhibition [1]: 71%
- inhibition [2]: 100%
- inhibition [3]: 0%
- inhibition [4]: -9%

Structure (SMILES): Cc1ccc(C(=O)Nc2ccc(Oc3cc4cnn(C)c4cc3-c3cn[nH]c3)c(F)c2)c(=O)n1-c1ccc(F)cc1 [MERESTINIB]
- IC50 [18]: 0.8 nM

Structure (SMILES): Cn1cc(-c2oc3ncnc(Oc4ccc(NC(=O)c5cccn(-c6ccc(F)cc6)c5=O)cc4)c3c2-c2cccc(N3CCNCC3)c2)cn1
- AUC/dose [19]: 454.5 ng.hr/ml per mg/kg
- AUC/dose [20]: 2.6 ng.hr/ml per mg/kg

Structure (SMILES): Cn1cc(-c2oc3ncnc(Oc4ccc(NC(=O)c5cccn(-c6ccc(F)cc6)c5=O)cc4)c3c2-c2cccc(CN)c2)cn1
- AUC/dose [19]: 483 ng.hr/ml per mg/kg

Structure (SMILES): CN1CCN(c2cccc(-c3c(-c4cnn(C)c4)oc4ncnc(Oc5ccc(NC(=O)c6cccn(-c7ccc(F)cc7)c6=O)cc5)c34)c2)CC1
- AUC/dose [19]: 221 ng.hr/ml per mg/kg
- AUC/dose [20]: 32.8 ng.hr/ml per mg/kg

Structure (SMILES): Nc1nc(Nc2ccc3c(c2)CC[C@@H](N2CCCC2)CC3)nn1-c1cc2c(nn1)-c1ccccc1CCC2 [BEMCENTINIB]
- inhibition in vivo at 25 mg/kg (MDA-MB-231 [21]): 52.4%
- inhibition in vivo at 25 mg/kg (MDA-MB-231 [22]): 7.7%

Structure (SMILES): CCCCNc1ncc2c(-c3ccc(CN4CCN(C)CC4)cc3)cn([C@H]3CC[C@H](O)CC3)c2n1
- inhibition in vivo at 25 mg/kg (MDA-MB-231 [23]): 52.4%
- inhibition in vivo at 25 mg/kg (MDA-MB-231 [22]): 15.9%

Structure (SMILES): CNc1cccc(-c2c(-c3cnn(C)c3)oc3ncnc(Oc4ccc(NC(=O)c5cccn(-c6ccc(F)cc6)c5=O)cc4)c23)c1
- AUC/dose [19]: 3330.5 ng.hr/ml per mg/kg
- AUC/dose [20]: 15.3 ng.hr/ml per mg/kg
